According to ChEMBL document CHEMBL3877293, “Synthesis and Antineoplastic Evaluation of Novel Unsymmetrical 1,3,4-Oxadiazoles” (J Med Chem, 2016):
Calls of active or inactive are those of the source. The calls are words filed in the database; no cut-off is given here.

Columns and labels:
[1] = Antiproliferative activity against human MCF7 cells after 72 hrs by XTT assay; assay type: functional, cell-based; conditions: MCF7, 72 h
Procedure, shortened: (§1)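 Cells plated at 1500–2000 per well by doubling time, treated after 24 h with a concentration series in six triplicate wells, and incubated 72 h without a medium change. XTT reagent was then added for 4 h at 37 °C and absorbance read at 490 nm. IC50 is the concentration halving absorbance versus untreated cells. Experiments run in triplicate.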

[2] = tested on: MCF7; experiment: Antiproliferative activity against human MCF7 cells at 2 uM after 72 hrs by XTT assay; assay type: functional, cell-based
[3] = Antiproliferative activity against human SK-N-AS cells after 72 hrs by XTT assay; assay type: functional, cell-based; procedure, shortened: as §1
[4] = tested on: MCF7; experiment: Selectivity ratio of IC50 for human MCF7 cells to IC50 for human RD cells; assay type: functional
Procedure, shortened: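 XTT viability: 1500–2000 cells/well plated by doubling time; compounds added after 24 h, then 72 h further culture without medium change. XTT reagent 4 h at 37 °C, absorbance read at 490 nm. IC50 is the concentration halving absorbance versus untreated cells; triplicate experiments. Ratio is MCF7 IC50 divided by IC50 in the named line.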

[5] = Antiproliferative activity against human MCF7 cells at 0.5 uM after 72 hrs in presence of 5 uM BCRP inhibitor harmine by XTT assay relative to control; assay type: functional
Procedure, shortened: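 Mcf7 cells treated after 24 h for 72 h at 37 °C, 5% CO2 with test compound at 0.5 μM alone or combined with harmine (1, 3, 5 μM) or reversan (5, 15, 25 μM). XTT was added for 4 h at 37 °C, absorbance read at 490 nm, and viability compared with control.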

[6] = Cell cycle arrest in human MCF7 cells assessed as S phase accumulation at 1 uM after 144 hrs by propidium iodide staining based flow cytometry (reference value: 17.8%); assay type: functional
[7] = Cell cycle arrest in human NCI-H1299 cells assessed as S phase accumulation at 1 uM after 24 hrs by propidium iodide staining based flow cytometry (reference value: 16.4 +/- 1.76%); assay type: functional
[8] = Cell cycle arrest in human NCI-H1299 cells assessed as G2/M phase accumulation at 1 uM after 24 hrs by propidium iodide staining based flow cytometry (reference value: 22.2 +/- 1.74%); assay type: functional
[9] = Cell cycle arrest in human RD cells assessed as subG1 phase accumulation at 1 uM after 24 hrs by propidium iodide staining based flow cytometry relative to DMSO control; assay type: functional
[10] = Cell cycle arrest in human RD cells assessed as G2/M phase accumulation at 1 uM after 24 hrs by propidium iodide staining based flow cytometry (reference value: 28.9 +/- 1.93%); assay type: functional
[11] = Cell cycle arrest in human T98G cells assessed as G1 phase accumulation at 1 uM after 24 hrs by propidium iodide staining based flow cytometry (reference value: 86.1 +/- 1.29%); assay type: functional
[12] = Cell cycle arrest in human SK-N-AS cells assessed as subG1 phase accumulation at 1 uM after 24 hrs by propidium iodide staining based flow cytometry relative to DMSO control; assay type: functional
[13] = Cell cycle arrest in human SK-N-AS cells assessed as G1 phase accumulation at 1 uM after 24 hrs by propidium iodide staining based flow cytometry (reference value: 51.5 +/- 1.39%); assay type: functional
[14] = Cell cycle arrest in human SK-N-AS cells assessed as G2/M phase accumulation at 1 uM after 24 hrs by propidium iodide staining based flow cytometry (reference value: 25.2 +/- 1.32%); assay type: functional
[15] = Cell cycle arrest in human Kelly cells assessed as S phase accumulation at 1 uM after 24 hrs by propidium iodide staining based flow cytometry (reference value: 16.1 +/- 1.28%); assay type: functional
[16] = Cell cycle arrest in human PC3 cells assessed as G2/M phase accumulation at 1 uM after 24 hrs by propidium iodide staining based flow cytometry (reference value: 26.8 +/- 1.69%); assay type: functional; conditions: PC-3
[17] = Cell cycle arrest in human MCF7 cells assessed as G1 phase accumulation at 1 uM treated for 24 hrs followed by compound washout measured after 24 hrs by propidium iodide staining based flow cytometry (reference value: 61.4%); assay type: functional
[18] = Cell cycle arrest in human MCF7 cells assessed as G2/M phase accumulation at 1 uM treated for 24 hrs followed by compound washout measured after 24 hrs by propidium iodide staining based flow cytometry (reference value: 26.4%); assay type: functional
[19] = Cell cycle arrest in human NB-1 cells assessed as G2/M phase accumulation at 1 uM after 48 hrs by propidium iodide staining based flow cytometry (reference value: 12.4%); conditions: nb1, 48 h
[20] = Cell cycle arrest in human NB-1 cells assessed as S phase accumulation at 1 uM after 72 hrs by propidium iodide staining based flow cytometry (reference value: 2.5%); conditions: nb1, 72 h
[21] = Cell cycle arrest in human NB1 hTERT cells assessed as G2/M phase accumulation at 1 uM after 48 hrs by propidium iodide staining based flow cytometry (reference value: 27.2%); assay type: functional
[22] = Disruption of beta-tubulin network in human MCF7 cells assessed as uneven distribution around nuclei at 1 uM after 24 hrs by DAPI staining based immunofluorescence microscopic analysis; assay type: cell-based
Procedure, shortened: (§2)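 Cells seeded on glass coverslips (1 x 10^5/well), treated 24 h, fixed in 4% paraformaldehyde 15 min, permeabilized with 0.5% Triton X-100, blocked in 5% BSA/PBS, stained overnight at 4 °C with anti-β-tubulin (1:200) then fluorescent secondary antibody; nuclei counterstained with DAPI; microtubule organization and nuclear morphology examined by fluorescence microscopy.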

[23] = tested on: SH-SY5Y; experiment: Disruption of beta-tubulin network in human SH-SY5Y cells assessed as shorter microtubule bundles around nuclei at 1 uM after 24 hrs by DAPI staining based immunofluorescence microscopic analysis; assay type: cell-based; procedure, shortened: as §2
[24] = tested on: SH-SY5Y; experiment: Disruption of beta-tubulin network in human SH-SY5Y cells assessed as pyknotic nuclei at 1 uM after 24 hrs by DAPI staining based immunofluorescence microscopic analysis; assay type: cell-based; procedure, shortened: as §2
[25] = tested on: HeLa; experiment: Induction of apoptosis in human HeLa cells assessed as late apoptotic cells at 5 uM after 48 hrs by Annexin-V FITC/propidium iodide staining based flow cytometry (reference value: 4.9%); assay type: functional
[26] = tested on: A549; experiment: Induction of apoptosis in human A549 cells assessed as live cells at 5 uM after 72 hrs by Annexin-V FITC/propidium iodide staining based flow cytometry (reference value: 91.9%); assay type: functional
[27] = tested on: A549; experiment: Induction of apoptosis in human A549 cells assessed as early apoptotic cells at 5 uM after 72 hrs by Annexin-V FITC/propidium iodide staining based flow cytometry (reference value: 1.3%); assay type: functional
[28] = Induction of apoptosis in human NB-1 cells assessed as late apoptotic cells at 5 uM after 72 hrs by Annexin-V FITC/propidium iodide staining based flow cytometry (reference value: 3.3%); assay type: cell-based; conditions: nb1, 72 h
[29] = Antiproliferative activity against human NB-1 cells after 72 hrs by XTT assay; assay type: cell-based; conditions: NB1, 72 h; procedure, shortened: as §1
[30] = Cell cycle arrest in human NB1 hTERT cells assessed as sub G1 phase accumulation at 1 uM after 48 hrs by propidium iodide staining based flow cytometry relative to control; assay type: functional
[31] = Cell cycle arrest in human NB1 hTERT cells assessed as sub G1 phase accumulation at 1 uM after 72 hrs by propidium iodide staining based flow cytometry relative to control; assay type: functional

Cc1[nH]c2c(c1-c1nnc(-c3ccccc3)o1)Cc1ccccc1-2
IC50 [1]: 1700 nM
Activity [2]: Active
IC50 [3]: 190 nM
Ratio IC50 [4]: 28 - 34
Activity [5]: 40%
Activity [6]: 5.6%
Activity [7]: 7.6%
Activity [8]: 74.6%
Activity [9]: 6.1%
Activity [10]: 46.4%
Activity [11]: 11.1%
Activity [12]: 6.3%
Activity [13]: 10.8%
Activity [14]: 73%
Activity [15]: 9.7%
Activity [16]: 72%
Activity [17]: 56.8%
Activity [18]: 31.7%
Activity [19]: 15%
Activity [20]: 4.3%
Activity [21]: 23.1%
Activity [22]: Active
Activity [23]: Active
Activity [24]: Active
Activity [25]: 85.1%
Activity [26]: 42.7%
Activity [27]: 11%
Activity [28]: 8.3%
IC50 [29]: 1300 nM
Activity [30]: 24.9%
Activity [31]: 25.3%
